Active and inactive are the calls of the source. No cut-off for these calls is given here.

One data set concerns HSC-4. Description: Cytotoxicity against HSC4 cells. Conditions: Homo sapiens. It counts as functional. In short, it runs like this: (§1)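 Adherent cells pre-cultured 24 h in DMEM with 10% […] FBS, humidified 5% CO2, then exposed to a range of compound concentrations. Cells washed once with PBS, incubated 4 h in fresh medium with MTT, lysed in DMSO, viable cells read at 540 nm. CC50 from dose-response curves, average of two independent determinations.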

The nature of data set [1]: Cytotoxicity against HPC cells. It counts as cell-based. To be noted: human. In short, it runs like this:
as §1

Data set [2] relates to HSC-2. Description: Cytotoxicity against HSC2 cells. It counts as functional. Conditions: Homo sapiens. Put shortly: as §1
Data set [3] deals with HL-60. The experiment in a line: Cytotoxicity against human HL60 cells. It counts as functional. Put shortly: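 HL-60 cells grown in RPMI1640 plus 10% FBS in humidified 5% CO2, exposed to a range of compound concentrations. Viable cells counted by trypan blue exclusion. CC50 from dose-response curves, average of two independent determinations.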
The nature of data set [4]: Cytotoxicity against HGF cells. To be noted: human. It counts as cell-based. In short, it runs like this: as §1
The subject of a further data set is HSC-3. The experiment in a line: Cytotoxicity against HSC3 cells. The format is functional. Conditions: Homo sapiens. Put shortly: as §1
Data set [5] can be described thus: Cytotoxicity against HPLF cells. The format is cell-based. To be noted: human. Put shortly:
as §1

Data set [6] relates to HSC-2. Description: Effect on apoptosis in HSC2 cells assessed as increase in caspase 9 activation at 32 uM after 4 hrs. It counts as functional, cell-based. Conditions: Homo sapiens. In short, it runs like this: (§2)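 HSC-2 cells (2×10^6) grown in DMEM with 10% FBS in humidified 5% CO2, incubated 4 h with 4, 8, 16 or 32 µM compound; actinomycin D 1 µg/mL as positive control. Lysate (200 µg protein) incubated 2 h at 37 °C with DEVD-pNA (caspase-3), IETD-pNA (caspase-8) or LEHD-pNA (caspase-9); released pNA read at 405 nm. Mean of 2–3 experiments.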

In data set [7] the test system is HL-60. The experiment in a line: Effect on apoptosis in human HL60 cells assessed as increase in caspase 3 activation at 4 uM after 4 hrs. It counts as functional, cell-based.
Data set [8] concerns HSC-2. The experiment in a line: Effect on apoptosis in HSC2 cells assessed as increase in caspase 8 activation at 32 uM after 4 hrs. Conditions: Homo sapiens. The format is functional, cell-based. Put shortly:
as §2

Data set [9] has as its system HSC-2. The experiment in a line: Effect on apoptosis in HSC2 cells assessed as increase in caspase 3 activation at 32 uM after 4 hrs. It counts as functional, cell-based. Conditions: Homo sapiens. Put shortly:
as §2

Data set [10] relates to HL-60. Description: Effect on apoptosis in human HL60 cells assessed as increase in caspase 3 activation above 8 uM after 4 hrs. It counts as functional, cell-based.
Data set [11] has as its system HSC-2. The experiment in a line: Effect on apoptosis in HSC2 cells assessed as increase in caspase 3 activation at 8 uM after 4 hrs. It counts as functional, cell-based. To be noted: Homo sapiens. In short, it runs like this:
as §2

Data set [12] relates to HL-60. The experiment in a line: Effect on apoptosis in human HL60 cells assessed as increase in caspase 8 activation above 8 uM after 4 hrs. The format is functional, cell-based.
The test system of data set [13] is HL-60. The experiment in a line: Effect on apoptosis in human HL60 cells assessed as increase in caspase 9 activation above 8 uM after 4 hrs. It counts as functional, cell-based.

Take `COc1ccc(/C=C/C(=O)/C=C/c2ccc([N+](=O)[O-])cc2)cc1`: the CC50 (usually the concentration that lowers cell viability or growth by half) in the data set on HSC-4 was determined as 12 µM; in [1], 141 µM; with HSC-2 [2] it was 6.3 µM; with HL-60 [3] it was 25 µM; in data set [4], 81 µM; in the data set with HSC-3, 16 µM. In data set [5], this compound displayed a CC50 of 193 µM.
Turning to `COc1cc(/C=C2\CC/C(=C\c3cc(OC)c(OC)c(OC)c3)C2=O)cc(OC)c1OC`, the CC50 amounted to 58 µM in the data set on HSC-4; 247 µM in [1]; 19 µM in the data set on HSC-2 [2]; 21 µM in the data set with HL-60 [3]; 240 µM in data set [4]; 89 µM with HSC-3. Besides, the CC50 in data set [5] turned out to be 281 µM.
Turning to `COc1cc(/C=C2\CCC/C(=C\c3ccc([N+](=O)[O-])cc3)C2=O)cc(OC)c1OC`, in the data set on HSC-2 [6], the outcome was inactive. Moreover, in the data set on HSC-4, the CC50 is 1.5 µM. For the same compound, the outcome with HL-60 [7], with HSC-2 [8] and in the data set with HSC-2 [9] was Active.
As for `COc1cc(/C=C2\CCC/C(=C\c3cc(OC)c(OC)c(OC)c3)C2=O)cc(OC)c1OC`, the cytotoxic concentration (CC50) with HSC-4 was found to be 36 µM; in [1] it was 285 µM; in the data set on HSC-2 [2], 34 µM; in the data set on HL-60 [3], 46 µM; in data set [4] it was 335 µM; in the data set on HSC-3, 62 µM. The half-maximal cytotoxic concentration (CC50) in [5] is 388 µM.
Turning to `COc1ccc(/C=C2\CCC/C(=C\c3ccc([N+](=O)[O-])cc3)C2=O)cc1`, the CC50 with HSC-4 was above 400 µM.
Turning to `COc1cc(/C=C2\CCCC/C(=C\c3cc(OC)c(OC)c(OC)c3)C2=O)cc(OC)c1OC`, the CC50 was 67 µM with HSC-4; 276 µM in [1]; 113 µM in the data set on HSC-2 [2]; 46 µM with HL-60 [3]; 229 µM in [4]; 132 µM in the data set with HSC-3. For the same compound, the CC50 in [5] was 250 µM.
`COc1cc(/C=C/C(=O)/C=C/c2ccc([N+](=O)[O-])cc2)cc(OC)c1OC`: the outcome in the data set with HSC-2 [6], in the data set with HL-60 [10], in the data set on HSC-2 [11], in the data set with HL-60 [12] and in the data set with HL-60 [13] was Active. Besides, the CC50 with HSC-4 is 3.8 µM; in [1], 94 µM; with HSC-2 [2] it was below 3.1 µM; in the data set on HL-60 [3], 6.4 µM; in data set [4], 16 µM; in the data set with HSC-3, 5.7 µM. Further, the CC50 in data set [5] was 106 µM.
`COc1cc(/C=C2\CCCCCC2=O)cc(OC)c1OC`: the CC50 with HSC-4 was determined as 269 µM; in data set [1], 277 µM; with HSC-2 [2], 214 µM; in the data set with HL-60 [3], 31 µM; in data set [4] it was 262 µM; in the data set with HSC-3 it was 200 µM. In addition, it took 291 µM to reach half-maximal cytotoxicity in data set [5] (CC50).
Take `COc1cc(/C=C/C(C)=O)cc(OC)c1OC`: the CC50 with HSC-4 came out at 41 µM; in data set [1] it was 188 µM; in the data set with HSC-2 [2], 55 µM; in the data set on HL-60 [3] it was 47 µM; in data set [4], 159 µM; in the data set on HSC-3, 72 µM. The compound further displayed a 50% cytotoxic concentration (CC50) in [5] of 263 µM.
In the case of `COc1cc(/C=C2\CCCC/C(=C\c3ccc([N+](=O)[O-])cc3)C2=O)cc(OC)c1OC`, the CC50 was found to be 100 µM with HSC-4; 198 µM in data set [1]; 116 µM in the data set with HSC-2 [2]; 266 µM in the data set with HL-60 [3]; 256 µM in [4]; 279 µM in the data set with HSC-3. The same compound came in with a CC50 in data set [5] of 370 µM.
Consider `N[C@@H](Cc1ccc(N(CCCl)CCCl)cc1)C(=O)O` [MELPHALAN], for which the half-maximal cytotoxic concentration (CC50) in the data set on HSC-4 is 81 µM; in [1] it was above 200 µM; in the data set with HSC-2 [2], 35 µM; in the data set on HL-60 [3] it was 6 µM; in data set [4], above 200 µM; with HSC-3, 115 µM. In [5], this compound returned a CC50 above 200 µM.

These data come from ChEMBL document CHEMBL1147931, “3-(3,4,5-Trimethoxyphenyl)-1-oxo-2-propene: a novel pharmacophore displaying potent multidrug resistance reversal and selective cytotoxicity” (Bioorg Med Chem, 2007).
